Measured values from ChEMBL document CHEMBL1165950, “Design and synthesis of new potent anticancer pyrazoles with high FLT3 kinase inhibitory selectivity” (Bioorg Med Chem, 2010).

How the values were obtained:
Type in all cases: functional
[1] = system: SNB-75; test: Cytotoxicity against human SNB75 cells assessed as cell growth at 100 nM after 48 hrs by sulforhodamine B assay; conditions: SNB-75, 48 h, read-out: Activity
[2] = system: U-251; test: Cytotoxicity against human U251 cells assessed as cell growth at 100 nM after 48 hrs by sulforhodamine B assay; conditions: U-251, 48 h, read-out: Activity
[3] = system: T47D; test: Cytotoxicity against human T47D cells assessed as cell growth at 10 uM after 48 hrs by sulforhodamine B assay; conditions: read-out: Activity
[4] = system: HL-60(TB); test: Cytotoxicity against human HL-60(TB) cells assessed as cell growth at 0.01 uM after 48 hrs by sulforhodamine B assay; conditions: HL-60, 48 h, read-out: Activity
How it was run: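 NCI 60-cell panel. Cells are grown in RPMI 1640 with 5% FBS and 2 mM L-glutamine, seeded at 5000–40,000 cells/well according to doubling time, and preincubated 24 h. Time-zero plates are TCA-fixed. Compound from DMSO stock is given at five 10-fold or 1/2-log concentrations for 48 h at 37 °C, 5% CO2. Suspension cells are fixed with 80% TCA (final 16%) and SRB-stained, with absorbance at 515 nm. Percent growth is derived from Tz, control and test readings.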

[5] = system: K562; test: Cytotoxicity against human K562 cells assessed as cell growth at 0.01 uM after 48 hrs by sulforhodamine B assay; conditions: K562, 48 h, read-out: Activity
[6] = system: HOP-62; test: Cytotoxicity against human HOP62 cells assessed as cell growth at 1 uM after 48 hrs by sulforhodamine B assay; conditions: HOP-62, 48 h, read-out: Activity
[7] = system: M14; test: Cytotoxicity against human M14 cells assessed as cell growth at 10 uM; conditions: read-out: Activity
How it was run: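 NCI-60 screen: cells grown in RPMI 1640 with 5% FBS and 2 mM L-glutamine, plated at 5000–40,000 cells/well according to doubling time, and preincubated 24 h at 37 °C, 5% CO2. The single 10 µM dose (DMSO stock) was added, then incubated 48 h. Cells were TCA-fixed and stained with 0.4% SRB, read at 515 nm, and growth % calculated against time-zero and control plates.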

[8] = system: DU-145; test: Cytotoxicity against human DU145 cells assessed as cell growth at 10 uM; conditions: read-out: Activity
How it was run: (§1)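 Single-dose NCI-60 screen at 10 µM. Cells were grown in RPMI 1640 with 5% FBS and 2 mM L-glutamine, then treated for 48 h at 37 °C. Protein was measured by SRB staining with absorbance at 515 nm. Percentage growth was recorded, and inhibition percentage was calculated as 100 minus growth percentage.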

[9] = system: M14; test: Cytotoxicity against human M14 cells assessed as cell growth at 1 uM after 48 hrs by sulforhodamine B assay; conditions: M14, 48 h, read-out: Activity
[10] = system: MDA-MB-435; test: Cytotoxicity against human MDA-MB-435 cells assessed as cell growth at 1 uM after 48 hrs by sulforhodamine B assay; conditions: MDA-MB-435, 48 h, read-out: Activity
[11] = system: SNB-75; test: Cytotoxicity against human SNB75 cells assessed as cell growth at 0.01 uM after 48 hrs by sulforhodamine B assay; conditions: SNB-75, 48 h, read-out: Activity
[12] = system: IGROV-1; test: Cytotoxicity against human IGROV1 cells assessed as cell growth at 0.01 uM after 48 hrs by sulforhodamine B assay; conditions: IGROV-1, 48 h, read-out: Activity
[13] = system: CAKI-1; test: Cytotoxicity against human Caki1 cells assessed as cell growth at 0.01 uM after 48 hrs by sulforhodamine B assay; conditions: CAKI-1, 48 h, read-out: Activity
[14] = system: KM12; test: Cytotoxicity against human KM12 cells assessed as cell growth at 0.001 uM after 48 hrs by sulforhodamine B assay; conditions: KM12, 48 h, read-out: Activity
[15] = system: NCI-H322M; test: Growth inhibition of human NCI-H322M cells after 48 hrs by sulforhodamine B assay; conditions: for CC50: read-out: LC50 (the source's name)
How it was run: (§2)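 NCI 60-cell screen, five-dose mode. Cells grown in RPMI 1640 with 5% FBS and 2 mM L-glutamine and plated at 5000-40,000 cells/well according to doubling time. After 24 h preincubation, a Tz plate was TCA-fixed. Five concentrations (10-fold or 1/2 log dilutions) were applied for 48 h at 37 °C. SRB staining read at 515 nm. IC50 taken from [(Ti-Tz)/(C-Tz)]×100 = 50.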

[16] = system: HCT-15; test: Growth inhibition of human HCT15 cells after 48 hrs by sulforhodamine B assay; conditions: HCT-15, 48 h; for CC50: read-out: LC50 (the source's name); how it was run: as §2
[17] = system: SF-539; test: Growth inhibition of human SF539 cells after 48 hrs by sulforhodamine B assay; conditions: SF-539, 48 h; for CC50: read-out: LC50 (the source's name); how it was run: as §2
[18] = system: Malme-3M; test: Growth inhibition of human MALME-3M cells after 48 hrs by sulforhodamine B assay; conditions: for CC50: read-out: LC50 (the source's name); how it was run: as §2
[19] = system: MDA-MB-435; test: Growth inhibition of human MDA-MB-435 cells after 48 hrs by sulforhodamine B assay; conditions: MDA-MB-435, 48 h; for CC50: read-out: LC50 (the source's name); how it was run: as §2
[20] = system: MDA-MB-231; test: Cytotoxicity against human MDA-MB-231 cells assessed as cell growth at 0.01 uM after 48 hrs by sulforhodamine B assay; conditions: MDA-MB-231, 48 h, read-out: Activity
[21] = system: NCI-H226; test: Cytotoxicity against human NCI-H226 cells assessed as cell growth at 100 nM after 48 hrs by sulforhodamine B assay; conditions: NCI-H226, 48 h, read-out: Activity
[22] = system: OVCAR-8; test: Cytotoxicity against human OVCAR8 cells assessed as cell growth at 1 uM after 48 hrs by sulforhodamine B assay; conditions: OVCAR-8, 48 h, read-out: Activity
[23] = system: HCT-116; test: Cytotoxicity against human HCT116 cells assessed as cell growth at 10 uM; conditions: read-out: Activity; how it was run: as §1
[24] = system: K562; test: Cytotoxicity against human K562 cells assessed as cell growth at 10 uM after 48 hrs by sulforhodamine B assay; conditions: K562, 48 h, read-out: Activity
[25] = system: HOP-62; test: Cytotoxicity against human HOP62 cells assessed as cell growth at 10 uM after 48 hrs by sulforhodamine B assay; conditions: HOP-62, 48 h, read-out: Activity
[26] = system: HOP-92; test: Cytotoxicity against human HOP92 cells assessed as cell growth at 10 uM after 48 hrs by sulforhodamine B assay; conditions: HOP-92, 48 h, read-out: Activity
[27] = system: MDA-MB-435; test: Cytotoxicity against human MDA-MB-435 cells assessed as cell growth at 10 uM after 48 hrs by sulforhodamine B assay; conditions: MDA-MB-435, 48 h, read-out: Activity
[28] = system: UACC-257; test: Cytotoxicity against human UACC257 cells assessed as cell growth at 10 uM after 48 hrs by sulforhodamine B assay; conditions: UACC-257, 48 h, read-out: Activity
[29] = system: UACC-62; test: Cytotoxicity against human UACC62 cells assessed as cell growth at 10 uM after 48 hrs by sulforhodamine B assay; conditions: UACC-62, 48 h, read-out: Activity
[30] = system: NCI-H460; test: Cytotoxicity against human NCI-H460 cells assessed as cell growth at 1 uM after 48 hrs by sulforhodamine B assay; conditions: NCI-H460, 48 h, read-out: Activity

Compound | growth at 0.1 µM [1] [%] | growth at 0.1 µM [2] [%] | growth at 10 µM [3] [%] | growth at 0.01 µM [4] [%] | growth at 0.01 µM [5] [%] | growth at 1 µM [6] [%] | growth at 10 µM [7] [%] | growth at 10 µM [8] [%] | growth at 1 µM [9] [%] | growth at 1 µM [10] [%] | growth at 0.01 µM [11] [%] | growth at 0.01 µM [12] [%] | growth at 0.01 µM [13] [%] | growth at 0.001 µM [14] [%] | TGI [15] [µM] | CC50 [15] [µM] | GI50 [16] [µM] | TGI [16] [µM] | CC50 [16] [µM] | GI50 [17] [µM] | further results
Cc1cc(O)cc(-c2nn(CC#N)cc2-c2ccnc(-c3ccc(N(C)C)cc3)c2)c1 | 77 | 91 | -44 | 97 | 101 | 13 | 6.66 | 80.3 | -39 | -49 | 75 | 94 | 102 | 91 | 59.8 | > 100 | 3.36 | 18.2 | > 100 | 2.12 | GI50 [15]: 6.08 µM; TGI [17]: 5.33 µM; CC50 [17]: 27.3 µM; GI50 [18]: 4.56 µM; TGI [18]: 39.2 µM; CC50 [18]: > 100 µM; GI50 [19]: 1.01 µM; TGI [19]: 3.21 µM; CC50 [19]: > 100 µM; growth at 0.01 µM [20]: 98%; growth at 0.1 µM [21]: 100%; growth at 1 µM [22]: 27%; growth at 10 µM [23]: 12.3%; growth at 10 µM [24]: -6%; growth at 10 µM [25]: -22%; growth at 10 µM [26]: -12%; growth at 10 µM [27]: -31%; growth at 10 µM [28]: -25%; growth at 10 µM [29]: -80%
COc1cc(C)cc(-c2nn(CC#N)cc2-c2ccnc(-c3ccc(N(C)C)cc3)c2)c1 | -8 | 16 | -32 | 97 | 61 | 5 | -10 | 2.87 | -7 | -7 | 98 | 101 | 92 | 93 | > 1 | > 100 | 0.35 | 8.79 | > 100 | 0.259 | growth at 1 µM [30]: -27%; TGI [17]: 0.596 µM; CC50 [17]: > 100 µM; TGI [18]: > 100 µM; CC50 [18]: > 100 µM; GI50 [19]: 0.235 µM; TGI [19]: 0.613 µM; CC50 [19]: > 100 µM; growth at 0.01 µM [20]: 94%; growth at 0.1 µM [21]: 49%; growth at 1 µM [22]: 14%; growth at 10 µM [23]: -31.6%; growth at 10 µM [24]: 3%; growth at 10 µM [25]: -13%; growth at 10 µM [26]: -13%; growth at 10 µM [27]: -2%; growth at 10 µM [28]: 13%; growth at 10 µM [29]: -8%
